TLR4 MyD88 comp = inhibitors of TLR4-MyD88 association in cells, primary screen, cell-based, HeLa CL3-4, BLA complementation, FRET ratio | 0.18% of 200,000 active | inhibition, % at 8.4 µM | HeLa CL3-4 TLR4/MyD88 BLA complementation; in the data active means inhibition above about 25%
NOD2-RIPK2 inh = NOD2-RIPK2 binding disruptors in cells, primary screen, fluorescence, CHO cells, BLA complementation | Receptor-interacting serine/threonine-protein kinase 2 (Homo sapiens), O43353 | CCF4 ratio | inhibition, % at 4.98 µM | 0.38% of 360,000 active | AID 624267, 2012; in the data active means inhibition above about 21%
Dynein transport = inhibitors of GR-EGFP nuclear translocation, primary screen, dynein cargo transport inhibitor project, imaging, high-content, 3617.4 mouse cells; z-score, hits read low; AID 1381, 2008; test concentration mostly 20 µM; stimulated with dexamethasone, 1 µM; active compounds read low; 0.47% of 220,000 active;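 active means plate z-score of nuclear minus cytoplasmic receptor signal below a set negative limit, without overly bright fluorescence or cell loss, cut at about -3.5 in these data, passing the limit was not always enough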;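 further: z-score of nuclear minus cytoplasmic ring GR-EGFP intensity difference per well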
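Also added – dexamethasone, 1.0 µM final · Buffer or medium – tet-free, stripped-serum medium · Schedule – induction 48 h, compound 1 h, agonist 30 min · Detection – formaldehyde fixation, Hoechst nuclear stain, 10x automated fluorescence imaging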
ABHD5-PLIN5 inh = ABHD5-PLIN5 interaction inhibitors, primary screen, cell lysate, split luciferase complementation, luminescence; Split G. princeps luciferase complementation, 4 h; inhibition, % at 4 µM; 0.78% of 360,000 active; AID 602281, 2012;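 active means inhibition above the mean inhibition across every tested compound plus 3 SD, cut at about 22% in these data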
Target sequence (Q00G26 whole entry, looked up): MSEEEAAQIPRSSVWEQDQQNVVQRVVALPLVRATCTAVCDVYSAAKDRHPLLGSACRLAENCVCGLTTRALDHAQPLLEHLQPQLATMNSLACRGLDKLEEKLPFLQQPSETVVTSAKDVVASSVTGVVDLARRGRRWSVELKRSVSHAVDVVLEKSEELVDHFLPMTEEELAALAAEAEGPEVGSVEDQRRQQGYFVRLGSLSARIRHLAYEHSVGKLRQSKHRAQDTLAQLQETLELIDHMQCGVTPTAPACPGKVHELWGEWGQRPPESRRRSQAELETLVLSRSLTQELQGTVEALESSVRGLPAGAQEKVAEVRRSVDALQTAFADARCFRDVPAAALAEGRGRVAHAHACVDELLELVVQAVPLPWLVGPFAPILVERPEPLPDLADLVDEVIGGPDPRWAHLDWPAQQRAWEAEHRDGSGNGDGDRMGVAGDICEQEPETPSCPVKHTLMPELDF
Target sequence (Q8WTS1 whole entry, looked up): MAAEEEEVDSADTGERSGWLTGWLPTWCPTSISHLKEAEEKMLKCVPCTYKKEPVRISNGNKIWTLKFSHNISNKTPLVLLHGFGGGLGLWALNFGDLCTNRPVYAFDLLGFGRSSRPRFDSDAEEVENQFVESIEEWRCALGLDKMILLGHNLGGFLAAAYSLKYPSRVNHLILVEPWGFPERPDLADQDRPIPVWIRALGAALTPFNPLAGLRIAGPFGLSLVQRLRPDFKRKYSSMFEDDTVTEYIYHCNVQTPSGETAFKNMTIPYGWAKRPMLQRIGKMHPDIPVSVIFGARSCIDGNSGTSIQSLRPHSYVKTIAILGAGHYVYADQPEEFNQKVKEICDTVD
B2AR ag = beta2AR agonists driving receptor internalization, primary screen, cell-based, FAP fluorogen, flow cytometry | Beta-2 adrenergic receptor (Homo sapiens), P07550 | Am2.2-beta2AR cells | response, % (no concentration beside the values) | 0.43% of 340,000 active | AID 504454, 2011;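 active means response above a set limit, near 3 SD of response in nonfluorescent compounds, cut at about 42% in these data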
TLR9-MyD88 block = inhibitors of TLR9-MyD88 association in cells, primary screen, cell-based, CHO, BLA complementation, fluorescence; AID 504734, 2011; 0.21% of 340,000 active; inhibition, % at 4.98 µM; CCF4 FRET ratio;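 active means inhibition above the mean over all tested compounds plus 3 SD, cut at about 21% in these data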
NOD2-RIPK2 conf = NOD2-RIPK2 binding disruptors, retest, confirmation, fluorescence, CHO cells, BLA complementation, triplicate | AID 624370, 2012 | CCF4 FRET | 70% of 1,200 active | inhibition, % at 4.98 µM | shares compounds with NOD2-RIPK2 inh;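 active means mean inhibition across replicates above a set limit taken from the earlier primary screen, cut at about 21% in these data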
BLA counter = NOD2-RIPK2 counterscreen BLA reporter activity; 57% of 1,200 active; CHO BLA reporter, CCF4 FRET ratio; inhibition, % at 4.98 µM; shares compounds with NOD2-RIPK2 inh;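 active means mean inhibition above the low-control mean inhibition plus three low-control SD, cut at about 11% in these data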
Hits are given with their value; i = inactive; nt = no result shown. Rows were chosen to be rich in hits. Some 1.6% of all compounds tested hit in one or more screens of this group.

SMILES | TLR4 MyD88 comp | NOD2-RIPK2 inh | Dynein transport | ABHD5-PLIN5 inh | B2AR ag | TLR9-MyD88 block | NOD2-RIPK2 conf | BLA counter
CCOC(=O)C(=O)N(C)c1c(CC)nc2c(OCc3ccccc3OC)cccn12 | nt | i | nt | i | nt | nt | nt | nt
CC(=O)Nc1ccc(S(=O)(=O)N2c3ccccc3C(C)=CC2(C)C)cc1 | i | 23 | i | i | i | i | 22 | i
O=C1c2ccccc2C(=O)N1c1ccccc1 | nt | i | nt | i | i | i | nt | nt
COc1ccc(-c2cc(C#N)nc(Cl)n2)cc1 | nt | 28 | i | i | i | i | 40 | i
O=C(NC1CCCCC1)c1cnn2c(C(F)(F)F)cc(-c3ccco3)nc12 | i | 24.2 | i | i | i | i | i | i
COc1ccccc1N1C(=O)C2C(C(=O)c3ccccc3)=NN(c3ccc(Br)cc3)C2C1=O (configuration not stated) | nt | 24.8 | i | i | i | nt | 80.7 | 82.6
O=C(COC(=O)c1cccc(S(=O)(=O)N2CCCC2)c1)Nc1cccc(Br)c1 | nt | i | nt | i | nt | i | nt | nt
COc1ccccc1N1C(=O)C2C(C(=O)c3ccccc3)=NN(c3ccc(C)cc3)C2C1=O (configuration not stated) | nt | 26.6 | i | i | i | nt | 66.7 | 67.1
CCN1CCN(c2ccc(NC(=O)COc3ccc([N+](=O)[O-])cc3)cc2)CC1 | nt | 21.0 | nt | i | i | i | i | i
O=C1c2ccccc2C(c2nnnn2-c2ccc3c(c2)OCCO3)N1Cc1ccco1 (configuration not stated) | nt | i | nt | i | nt | nt | nt | nt
O=C1OCCN1C(=O)[C@H]1[C@H](c2ccc(F)cc2)C(c2cccc(Cl)c2)=NN1c1ccc(Br)cc1 | nt | 26.2 | nt | i | i | i | i | 48.1
Cc1ccc(C(C)C)c(OCC(=O)NN=C2CCCC(=O)C2)c1 | nt | i | nt | i | i | i | nt | nt
O=C1CC(N2CCN(c3ccccc3)CC2)C(=O)N1c1ccc2c(c1)OCCO2 (configuration not stated) | i | i | i | i | i | i | nt | nt
O=C(N/N=C/c1[nH]c2ccccc2c1Cl)c1cccc(Br)c1 | nt | 24.2 | i | i | i | nt | i | 31.4
CN(C)CCNC(C(=O)Nc1cc(Cl)cc(Cl)c1)c1ccccc1 (configuration not stated) | i | i | i | i | i | i | nt | nt
O=C(O)Cn1c2ccccc2c2ccccc21 | i | i | i | i | i | i | nt | nt
COc1ccc(NC(=O)C2(C)Cc3c(-c4ccc(N(C)C)cc4)ccnc3O2)cc1OC (configuration not stated) | nt | i | nt | i | nt | nt | nt | nt
COc1ccc(-c2csc(C(NC(C)=O)c3ccccc3)n2)cc1 (configuration not stated) | nt | i | nt | i | nt | nt | nt | nt
O=[N+]([O-])c1ccc2nc(NN=Cc3ccc(O)cc3)sc2c1 | nt | 23.4 | nt | i | i | i | 24.6 | 31.9
Cc1ccc(S(=O)(=O)N2C(=O)C(C)SC2=Nc2ccccc2)cc1 (configuration not stated) | i | 41 | i | i | i | i | i | i
CC1(C(=O)NS(C)(=O)=O)CCN1C(=O)Cc1ccc(-c2ccccc2)cc1 (configuration not stated) | nt | i | nt | i | nt | nt | nt | nt
O=c1[nH]c2cc3c(cc2cc1CN(Cc1nnnn1CC1CCCO1)C1CCCC1)OCO3 (configuration not stated) | i | 39 | i | i | i | i | i | i
O=C(Cc1cccc2ccccc12)N1CCCc2ccccc21 | i | 23.6 | i | i | i | i | i | i
